The source made the active and inactive calls. The calls are words filed in the database; no cut-off is given here.
Legend:
[1] = target: Cannabinoid receptor 1 (Homo sapiens) (UniProt P21554); assay: Negative allosteric modulation of human CB1 receptor expressed in CHO cell membranes assessed as decrease in CP55940-induced agonist activity at 1 uM after 90 mins by [35S]-GTPgammaS binding based liquid scintillation spectrometric method relative to control; format: functional; set-up: scale not given: the % may be the effect or the level left; conditions: Cell membrane
Method in brief: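 Test compound held fixed at 1 µM (from 10.00 mM DMSO stock) against CP55940 0.1 nM to 1 µM. Incubated with hCB1-CHO membranes (50.0 µg protein/tube, 0.1% DMSO) for 90 min at 30 °C, with [35S]GTPγS 0.1 nM and GDP 30 µM in Tris/MgCl2/NaCl/EDTA/DTT buffer, pH 7.4. Bound label filtered and counted. Data taken as % change over vehicle basal; mean of six experiments in duplicate.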

[2] = target: Cannabinoid receptor 1 (Homo sapiens) (UniProt P21554); assay: Positive allosteric modulation of human CB1 receptor expressed in CHO cell membranes assessed as increase in binding [3H]CP55940 to the receptor after 60 mins by liquid scintillation spectrometric method; conditions: Cell membrane, filed as positive allosteric modulator, dose 1-10000 nM
Method in brief: (§1)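 Membranes from CHO cells stably expressing human CB1 (50.0 µg protein/tube) incubated 60 min at 37 °C with [3H]CP55940 0.700 nM and compound 1 nM to 10 µM (from 10.00 mM DMSO stocks; 0.1% DMSO). Ended with ice-cold Tris buffer and vacuum filtration, six washes. Filters oven-dried, then scintillation counted. Six independent experiments in duplicate; one-sample t-test against zero.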

[3] = target: Cannabinoid receptor 1 (Homo sapiens) (UniProt P21554); assay: Positive allosteric modulation of human CB1 receptor expressed in CHO cell membranes assessed as increase in binding [3H]CP55940 to the receptor up to 10 uM after 60 mins by liquid scintillation spectrometric method relative to control; conditions: Cell membrane, filed as positive allosteric modulator, dose microM <=10, time 60.0 min; method in brief: as §1
[4] = target: Cannabinoid receptor 1 (Homo sapiens) (UniProt P21554); assay: Inverse agonist activity at human CB1 receptor expressed in CHO cell membranes assessed as decrease in cellular response up to 10 uM after 90 mins by [35S]-GTPgammaS binding based liquid scintillation spectrometric method; format: functional; conditions: Cell membrane, dose microM <=10, time 90.0 min
Method in brief: (§2)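 Compound alone, 1 nM to 10 µM (from 10.00 mM DMSO stocks; 0.1% DMSO per tube), incubated 90 min at 30 °C with hCB1-CHO membranes (50.0 µg protein/tube). Buffer: 50 mM Tris, 10 mM MgCl2, 100 mM NaCl, 0.2 mM EDTA, 1 mM DTT, pH 7.4, with [35S]GTPγS 0.1 nM and GDP 30 µM. Read by filtration and scintillation counting. Response expressed as % change from vehicle basal stimulation. Six independent experiments, each in duplicate.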

[5] = target: Cannabinoid receptor 1 (Homo sapiens) (UniProt P21554); assay: Inverse agonist activity at human CB1 receptor expressed in CHO cell membranes assessed as decrease in cellular response up to 1 uM after 90 mins by [35S]-GTPgammaS binding based liquid scintillation spectrometric method; format: functional; conditions: Cell membrane, dose microM <=1, time 90.0 min; method in brief: as §2
[6] = target: Cannabinoid receptor 1 (Homo sapiens) (UniProt P21554); assay: Negative allosteric modulation of human CB1 receptor expressed in CHO cell membranes assessed as decrease in CP55940-induced agonist activity at 100 nM after 90 mins by [35S]-GTPgammaS binding based liquid scintillation spectrometric method; format: functional; conditions: Cell membrane, filed as negative allosteric modulator
[7] = target: Cannabinoid receptor 2 (Homo sapiens) (UniProt P34972); assay: Positive allosteric modulation of human CB2 receptor expressed in CHO cell membranes assessed as increase in binding [3H]CP55940 to the receptor at 0.001 to 10 uM after 60 mins by liquid scintillation spectrometric method; conditions: Cell membrane, dose 0.001-10 µM
Method in brief: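 Human CB2 stably expressed in CHO cells; membranes at 50.0 µg protein/tube with [3H]CP55940 0.700 nM and compound 1 nM to 10 µM (0.1% DMSO). Incubated 60 min at 37 °C, then filtered under vacuum with ice-cold Tris buffer and scintillation counted. Six independent experiments, each in duplicate.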

[8] = target: Cannabinoid receptor 1 (Homo sapiens) (UniProt P21554); assay: Inverse agonist activity at human CB1 receptor expressed in CHO cell membranes assessed as decrease in cellular response >1 uM after 90 mins by [35S]-GTPgammaS binding based liquid scintillation spectrometric method; format: functional; set-up: scale not given: the % may be the effect or the level left; conditions: Cell membrane, dose microM >1, time 90.0 min; method in brief: as §2
[9] = target: Cannabinoid receptor 1 (Homo sapiens) (UniProt P21554); assay: Inverse agonist activity at human CB1 receptor expressed in CHO cell membranes assessed as decrease in cellular response at 0.001 to 10 uM after 90 mins by [35S]-GTPgammaS binding based liquid scintillation spectrometric method relative to control; format: functional; set-up: scale not given: the % may be the effect or the level left; conditions: Cell membrane, dose 0.001-10 µM; method in brief: as §2
[10] = target: Cannabinoid receptor 1 (Homo sapiens) (UniProt P21554); assay: Positive allosteric modulation of human CB1 receptor expressed in CHO cell membranes assessed as increase in binding [3H]CP55940 to the receptor at 1 uM after 60 mins by liquid scintillation spectrometric method relative to control; conditions: Cell membrane; method in brief: as §1
[11] = target: Cannabinoid receptor 2 (Homo sapiens) (UniProt P34972); assay: Binding affinity to human CB2 receptor expressed in CHO cell membranes assessed as displacement of [3H]CP55940 from the receptor > 1 uM after 60 mins by liquid scintillation spectrometric method; conditions: Cell membrane, dose microM >1, time 60.0 min
[12] = target: Cannabinoid receptor 1 (Homo sapiens) (UniProt P21554); assay: Positive allosteric modulation of human CB1 receptor expressed in CHO cell membranes assessed as increase in binding [3H]CP55940 to the receptor at 10 uM after 60 mins by liquid scintillation spectrometric method relative to control; conditions: Cell membrane; method in brief: as §1

Chain of Cannabinoid receptor 1 (Homo sapiens) (P21554 whole entry): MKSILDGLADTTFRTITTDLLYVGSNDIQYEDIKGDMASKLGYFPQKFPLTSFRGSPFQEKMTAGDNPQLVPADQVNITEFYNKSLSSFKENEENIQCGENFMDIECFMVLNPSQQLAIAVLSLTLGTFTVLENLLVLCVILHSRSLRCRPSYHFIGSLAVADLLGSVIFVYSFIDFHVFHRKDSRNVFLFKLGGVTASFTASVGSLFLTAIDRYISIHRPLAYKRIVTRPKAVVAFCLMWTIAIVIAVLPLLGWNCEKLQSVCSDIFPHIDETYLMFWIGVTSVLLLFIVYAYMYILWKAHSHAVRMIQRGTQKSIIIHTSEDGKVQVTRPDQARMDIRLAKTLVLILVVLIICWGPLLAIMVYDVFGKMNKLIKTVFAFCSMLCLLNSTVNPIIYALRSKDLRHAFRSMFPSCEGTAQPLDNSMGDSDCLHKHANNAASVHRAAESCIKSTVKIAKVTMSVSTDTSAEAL
Chain of Cannabinoid receptor 2 (Homo sapiens) (P34972 whole entry): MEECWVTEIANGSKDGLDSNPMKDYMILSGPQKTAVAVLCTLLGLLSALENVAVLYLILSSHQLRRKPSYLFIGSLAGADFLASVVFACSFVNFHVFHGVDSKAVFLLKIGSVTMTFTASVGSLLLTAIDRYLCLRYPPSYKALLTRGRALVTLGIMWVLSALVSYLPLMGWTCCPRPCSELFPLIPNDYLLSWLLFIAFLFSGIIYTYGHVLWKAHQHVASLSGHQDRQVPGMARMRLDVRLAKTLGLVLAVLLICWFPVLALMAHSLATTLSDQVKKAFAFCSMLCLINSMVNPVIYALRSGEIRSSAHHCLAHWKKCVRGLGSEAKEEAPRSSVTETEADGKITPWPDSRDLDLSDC

SMILES | Activity [1] | Activity [2] | Activity [3] [%] | also measured
O=C(Nc1ccc(Cl)cc1)Nc1cccc(Nc2cccc(N3CCCC3)n2)n1 | inactive | Dose-dependent effect | 60 | Activity [4]: inactive
O=C(Nc1ccc(Cl)cc1)Nc1cccc(Nc2cccc(N3CCCCC3)n2)n1 | inactive | Dose-dependent effect | 50 | Activity [4]: inactive
O=C(Nc1ccc(Cl)cc1)Nc1cccc(Nc2ccc(F)cc2)c1 | 30% | Dose-dependent effect | 90 | Activity [5]: inactive; Activity [6]: Active; Activity [7]: inactive; Activity [8]: 35%
O=C(Nc1ccc(F)cc1)Nc1cccc(-c2cccc(N3CCCC3)c2)c1 | – | Dose-dependent effect | 70 | Activity ([9]; filed as inverse agonist): 45%
O=C(Nc1ccc(Cl)cc1)Nc1cccc(Nc2ccccn2)c1 | – | Dose-dependent effect | 170 | Activity [9]: 30%
O=C(Nc1ccc(Cl)cc1)Nc1cccc(Nc2ccccc2)c1 | – | Dose-dependent effect | 90 | Activity [9]: 30%
O=C(Nc1ccc(Cl)cc1)Nc1cccc(-c2cccc(N3CCCCC3)c2)c1 | 30% | – | – | Activity [5]: inactive; Activity [10]: 40%; Activity [8]: 30%; Displacement [11]: Active
O=C(CCc1ccc(Cl)cc1)Nc1cccc(-c2cccc(N3CCCC3)c2)c1 | – | – | – | Activity [12]: inactive
